Laboratory results as given in ChEMBL document CHEMBL2321744 (J Med Chem, 2013).
Activity calls are given as the source filed them. The rule behind the calls is not given here.

Assays:
[1] = target: T1, Phospholipase D2 (Homo sapiens, UniProt O14939); experiment: Inhibition of GFP-tagged PLD2 in human HEK293 cells assessed as deuterated 1-butanol incorporation pretreated for 5 mins prior to substrate addition measured after 30 mins by mass spectrometry
[2] = target: T2, Phospholipase D1 (Homo sapiens, UniProt Q13393); experiment: Inhibition of PLD1 in human Calu-1 cells assessed as deuterated 1-butanol incorporation pretreated for 5 mins prior to substrate addition measured after 30 mins by mass spectrometry
T2 sequence (Q13393 whole entry): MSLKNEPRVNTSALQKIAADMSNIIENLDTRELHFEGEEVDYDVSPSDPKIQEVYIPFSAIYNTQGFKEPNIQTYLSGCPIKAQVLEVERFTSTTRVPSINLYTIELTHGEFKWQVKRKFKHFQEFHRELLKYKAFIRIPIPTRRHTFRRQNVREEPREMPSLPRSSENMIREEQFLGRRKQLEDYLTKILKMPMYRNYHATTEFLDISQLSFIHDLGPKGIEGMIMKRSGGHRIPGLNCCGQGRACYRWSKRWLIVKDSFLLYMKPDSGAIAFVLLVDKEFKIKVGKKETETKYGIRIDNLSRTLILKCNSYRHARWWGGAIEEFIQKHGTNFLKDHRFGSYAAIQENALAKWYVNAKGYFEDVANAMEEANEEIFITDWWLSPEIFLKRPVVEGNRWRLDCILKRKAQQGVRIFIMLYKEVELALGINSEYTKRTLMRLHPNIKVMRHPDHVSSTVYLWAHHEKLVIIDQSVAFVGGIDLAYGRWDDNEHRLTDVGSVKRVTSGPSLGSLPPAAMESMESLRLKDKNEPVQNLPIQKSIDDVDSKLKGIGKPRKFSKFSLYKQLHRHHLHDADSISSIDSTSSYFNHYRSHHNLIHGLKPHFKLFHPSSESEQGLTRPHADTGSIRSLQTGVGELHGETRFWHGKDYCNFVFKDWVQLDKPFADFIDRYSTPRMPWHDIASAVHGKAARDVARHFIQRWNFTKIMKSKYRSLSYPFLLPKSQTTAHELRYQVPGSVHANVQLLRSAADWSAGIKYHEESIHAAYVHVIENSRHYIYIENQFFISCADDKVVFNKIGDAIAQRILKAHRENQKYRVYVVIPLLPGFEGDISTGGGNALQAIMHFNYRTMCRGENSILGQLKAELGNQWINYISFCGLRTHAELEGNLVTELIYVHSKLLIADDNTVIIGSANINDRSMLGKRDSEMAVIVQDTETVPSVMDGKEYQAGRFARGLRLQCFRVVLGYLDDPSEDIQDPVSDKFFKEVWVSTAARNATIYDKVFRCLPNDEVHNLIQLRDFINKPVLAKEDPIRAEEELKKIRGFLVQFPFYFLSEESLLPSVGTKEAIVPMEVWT

[3] = tested on: U-87 MG; experiment: Increase in caspase 3/7 activation in human U87MG cells after 6 to 72 hrs under serum free conditions; format: functional, cell-based; details: U-87MG ATCC
[4] = Solubility of the compound in PBS buffer; format: physicochemical
[5] = Cytotoxicity against human U87MG cells assessed as cell viability up to 10 uM by WST-1 assay in presence of 10% FBS relative to control; format: cell-based; details: u-87mg atcc
How it was run: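 U87-MG cells in 10% FBS were exposed to compound at concentrations up to 10 μM. Viability was compared with DMSO vehicle.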

[6] = target: hERG (KCNH2) (Homo sapiens, UniProt Q12809); experiment: Inhibition of human ERG at 10 uM by radioligand binding assay
Sequence of hERG (KCNH2) (Q12809 whole entry): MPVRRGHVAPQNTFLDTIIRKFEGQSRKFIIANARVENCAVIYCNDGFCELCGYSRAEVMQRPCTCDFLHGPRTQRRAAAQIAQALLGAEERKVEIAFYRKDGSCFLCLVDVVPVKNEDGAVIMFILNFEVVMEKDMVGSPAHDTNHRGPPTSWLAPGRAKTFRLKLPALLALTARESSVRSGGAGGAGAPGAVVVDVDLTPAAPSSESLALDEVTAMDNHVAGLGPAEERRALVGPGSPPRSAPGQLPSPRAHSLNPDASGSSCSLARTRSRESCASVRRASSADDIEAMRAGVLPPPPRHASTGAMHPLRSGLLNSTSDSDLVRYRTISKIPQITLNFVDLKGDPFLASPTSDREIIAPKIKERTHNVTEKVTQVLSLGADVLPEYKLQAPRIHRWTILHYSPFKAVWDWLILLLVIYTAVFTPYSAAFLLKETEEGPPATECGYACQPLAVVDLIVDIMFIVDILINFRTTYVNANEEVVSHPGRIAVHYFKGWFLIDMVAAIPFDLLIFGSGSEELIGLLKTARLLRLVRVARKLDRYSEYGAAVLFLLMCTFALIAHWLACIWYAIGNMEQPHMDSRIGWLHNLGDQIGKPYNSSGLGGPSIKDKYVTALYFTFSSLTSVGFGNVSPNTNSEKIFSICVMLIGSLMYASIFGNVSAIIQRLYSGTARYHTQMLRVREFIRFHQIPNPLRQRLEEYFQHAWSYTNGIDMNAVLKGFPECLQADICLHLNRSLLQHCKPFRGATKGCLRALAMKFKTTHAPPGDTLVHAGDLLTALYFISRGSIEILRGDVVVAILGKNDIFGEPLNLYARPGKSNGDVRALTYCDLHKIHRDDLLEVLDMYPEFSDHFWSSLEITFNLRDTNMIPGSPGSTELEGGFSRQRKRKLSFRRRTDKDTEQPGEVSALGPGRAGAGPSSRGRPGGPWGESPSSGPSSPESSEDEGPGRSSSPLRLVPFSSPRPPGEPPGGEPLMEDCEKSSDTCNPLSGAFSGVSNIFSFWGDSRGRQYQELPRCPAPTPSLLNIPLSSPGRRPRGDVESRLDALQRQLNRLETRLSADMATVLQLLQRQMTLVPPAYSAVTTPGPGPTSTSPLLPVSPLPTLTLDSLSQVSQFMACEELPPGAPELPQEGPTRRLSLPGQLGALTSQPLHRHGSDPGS

[7] = Stability of the compound in PBS buffer up to 48 hrs; format: physicochemical
[8] = target: T1, Phospholipase D2; details: U-87MG ATCC
[9] = in vivo; details: black6 (printed 'balck6'), mouse, lung, ip, 10 mg/kg
[10] = in vivo; details: black6 (printed 'balck6'), mouse, brain, ip, 10 mg/kg

T1 sequence (O14939 whole entry): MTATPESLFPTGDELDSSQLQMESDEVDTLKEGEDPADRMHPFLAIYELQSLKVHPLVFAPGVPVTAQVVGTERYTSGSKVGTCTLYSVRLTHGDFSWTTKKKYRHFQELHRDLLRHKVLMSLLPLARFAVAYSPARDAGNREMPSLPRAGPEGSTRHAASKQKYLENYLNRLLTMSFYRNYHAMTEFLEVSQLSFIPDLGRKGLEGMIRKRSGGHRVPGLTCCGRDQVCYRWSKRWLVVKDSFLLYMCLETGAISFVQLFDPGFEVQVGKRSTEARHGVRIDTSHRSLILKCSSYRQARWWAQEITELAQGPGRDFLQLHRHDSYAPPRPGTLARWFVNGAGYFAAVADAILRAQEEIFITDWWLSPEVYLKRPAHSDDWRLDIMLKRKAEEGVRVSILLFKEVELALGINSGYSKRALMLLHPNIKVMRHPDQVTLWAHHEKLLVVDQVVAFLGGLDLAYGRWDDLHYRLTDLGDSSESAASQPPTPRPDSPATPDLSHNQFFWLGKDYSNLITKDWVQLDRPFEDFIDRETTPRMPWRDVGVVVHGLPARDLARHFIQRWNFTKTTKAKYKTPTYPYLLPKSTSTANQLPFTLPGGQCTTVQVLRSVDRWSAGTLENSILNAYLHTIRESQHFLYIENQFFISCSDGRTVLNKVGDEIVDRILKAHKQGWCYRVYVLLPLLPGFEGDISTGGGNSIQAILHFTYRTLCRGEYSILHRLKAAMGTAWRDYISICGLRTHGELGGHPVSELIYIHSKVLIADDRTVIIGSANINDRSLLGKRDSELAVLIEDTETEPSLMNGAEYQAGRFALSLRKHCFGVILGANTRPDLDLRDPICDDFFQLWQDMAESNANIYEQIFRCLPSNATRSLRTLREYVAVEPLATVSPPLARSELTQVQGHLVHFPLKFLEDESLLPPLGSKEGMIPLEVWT

Row | SMILES | IC50 [1] | IC50 [2] | other results
1 | O=C(NCCN1CCC2(CC1)C(=O)NCN2c1cccc(F)c1)c1ccc(Br)cc1 | 200 nM | 1540 nM | –
2 | C[C@@H](CN1CCC2(CC1)C(=O)NCN2c1cccc(F)c1)NC(=O)c1ccc(F)c(F)c1 | 120 nM | 86 nM | –
3 | C[C@@H](CN1CCC2(CC1)C(=O)NCN2c1cccc(F)c1)NC(=O)c1ccc(F)cc1 | 35 nM | 20 nM | –
4 | C[C@H](CN1CCC2(CC1)C(=O)NCN2c1cccc(F)c1)NC(=O)c1ccc(Br)cc1 | 800 nM | – | –
5 | C[C@H](CN1CCC2(CC1)C(=O)NCN2c1cccc(F)c1)NC(=O)c1ccc(F)cc1 | 1060 nM | 760 nM | –
6 | C[C@H](CN1CCC2(CC1)C(=O)NCN2c1cccc(F)c1)NC(=O)c1ccc(F)c(F)c1 | 3450 nM | 1400 nM | –
7 | Cc1cccc(N2CNC(=O)C23CCN(C[C@H](C)NC(=O)c2ccc(Br)cc2)CC3)c1 | – | – | Activity [3]: Active; solubility [4]: soluble; Activity [5]: Non-toxic; inhibition at 10 µM [6]: > 50%; Stability [7]: Stable
8 | O=C(NCCN1CCC2(CC1)C(=O)NCN2c1cccc(F)c1)c1ccc(F)c(F)c1 | – | – | inhibition [8]: Dose-dependent effect; solubility [4]: soluble; AUC at 6 h [9]: 4.61 µM·h; Activity [5]: Non-toxic; AUC at 6 h [10]: 0.08 µM·h; Stability [7]: Stable
9 | O=C(NCCN1CCC2(CC1)C(=O)NCN2c1cccc(F)c1)c1ccc(F)cc1 | 350 nM | – | –
